This note sets out measurements from ChEMBL document CHEMBL1124006, “Synthesis and cognition activating properties of some mono- and bicyclic lactam derivatives” (1988).

Assay [1] deals with Mus musculus. The assay is described as follows: Spontaneous motor activity in open field at the dose of 1000 mg/kg on mice. It is filed as functional. Summed up:
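Swiss mice, male and female, 22 ± 2 g, 10 per dose (5 each sex). Dosed ip in 1% Tween 80, doses up to 1000 mg/kg. Open field 15 min after injection; total movements in 5 min; mean ± SD, t test.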

Assay [2] has as its system Rattus norvegicus. Description: Effect of lactam derivatives tested at dose of 100 mg/kg in the water- maze test (day 2). The format is functional. The procedure, abridged: (§1)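 Male Sprague-Dawley rats, 250-300 g, 10 per group; day 1 selects rats unable to leave the water maze within 5 min. Drug dosed ip twice daily on days 2-4, equimolar to 100 mg/kg piracetam. On day 5, two doses 30 min apart, then transtemporal ECS (60 mA/0.2 s). Mazes run 15, 60, 240 min after shock. Errors (reversals plus wrong entrances) and exit time recorded; mean ± SD, t test.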

The subject of assay [3] is Rattus norvegicus. The assay is described as follows: Effect of tested at dose of 100 mg/kg in the water- maze test (day 2). It is filed as functional. Summed up: as §1
Assay [4] concerns Mus musculus. The assay is described as follows: Maximal Electroshock seizure (% of animals without seizures) at the dose of 1000 mg/kg on mice. The format is functional. Summed up: (§2)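 Swiss mice of both sexes, 10 per dose, ip in 1% Tween 80. Maximal electroshock set to kill 50% of controls (60 mA, 0.4 s, 0.6 ms pulse width). Mice without seizures counted as protected; percent protected.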
(In general: The maximal electroshock test induces tonic seizures with an electrical stimulus.)

Assay [5] deals with Rattus norvegicus. The assay is described as follows: Effect of tested at dose of 100 mg/kg in the water- maze test (day 1). The format is functional. The procedure, abridged:
as §1

Assay [6] concerns Rattus norvegicus. The assay is described as follows: Effect of lactam derivative on retention in one-trial passive avoidance test in rats tested at equimolar doses to 100 mg/kg ip of piracetam. It is filed as functional, organism-based. Set-up: dose 100 mg/kg. The following applies: at 100 mg/kg. The procedure, abridged: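 Male Sprague-Dawley rats, 250-300 g, 8 per group, dosed ip twice for 2 days, equimolar to 100 mg/kg piracetam. Trained to avoid dark compartment, 720 μA footshock for 15 s; retested 24 h later with grid off. Rats avoiding dark side 0.2-3 min counted as remembering; percent retention.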

For assay [7], the system named is Rattus norvegicus. Description: Effect of tested at dose of 100 mg/kg in the water- maze test after 15 minutes (day 4). It is filed as functional. Summed up: as §1
The test system of assay [8] is Rattus norvegicus. Description: Effect of tested at dose of 100 mg/kg in the water- maze test after 60 minutes (day 4). The format is functional. Summed up:
as §1

For assay [9], the system named is Rattus norvegicus. The assay is described as follows: Effect of tested at dose ofv 100 mg/kg in the water- maze test (day 2). The format is functional. Summed up: as §1
The test system of assay [10] is Rattus norvegicus. The assay is described as follows: Retention time was measured at equimolar doses to 100 mg/kg ip of piracetam. It is filed as functional, organism-based. Further details: dose 100 mg/kg. The procedure, abridged:
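Male Sprague-Dawley rats, 8 per group, ip twice for 2 days, equimolar to 100 mg/kg piracetam. Footshock 720 μA, 15 s; retest 24 h later. For remembering rats, retention time T = T' − T0, light-compartment time at retest minus time at acquisition; mean ± SD, t test.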

Assay [11] relates to Rattus norvegicus. Description: Effect of lactam derivatives tested at dose of 100 mg/kg in the water- maze test (day 1). The format is functional. The procedure, abridged:
as §1

Assay [12] relates to Mus musculus. Description: Motor coordination in rotarod test performed (total number of falls in 3 min) at the dose of 1000 mg/kg on mice. It is filed as functional. Background: Falling from the rotarod earlier than controls is read as motor impairment.
Assay [13] deals with Mus musculus. Description: Exploratory activity in hole board at the dose of 1000 mg/kg lactam derivatives on mice. It is filed as functional. The procedure, abridged: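 Swiss mice of both sexes, 22 ± 2 g, 10 per dose, ip in 1% Tween 80. Hole board (Boissier and Simon); holes explored in 5 min counted by infrared device; mean ± SD.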
Assay [14] has as its system Rattus norvegicus. The assay is described as follows: Effect of tested at dose of 100 mg/kg in the water- maze test after 30 minutes (day 4). The format is functional.
Assay [15] concerns Mus musculus. Description: Traction test (times in seconds on the horizontal wire with forelegs) performed at the dose of 1000 mg/kg on mice. The format is functional. Summed up: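 Swiss mice of both sexes, 10 per dose, ip in 1% Tween 80. Boissier and Simon traction test; time spent hanging by forelegs on a horizontal wire, in seconds; mean ± SD.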
For assay [16], the system named is Rattus norvegicus. Description: Effect of tested at dose of 100 mg/kg in the water- maze test (day 3). It is filed as functional. Summed up:
as §1

The test system of assay [17] is Mus musculus. Description: Exploratory activity in hole board at the dose of 500 mg/kg lactum derivatives on mice. The format is functional. Summed up:
(§3)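 Swiss inbred mice (male and female, 22 ± 2 g), 10 per dose (5 of each sex), given ip in 1% Tween 80; controls got vehicle only. Boissier–Simon hole board with infrared detection: total holes explored per animal in 5 min, mean ± SD. t test vs vehicle.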

The subject of assay [18] is Mus musculus. The assay is described as follows: Motor coordination in rotarod test performed (total number of falls in 3 min) at the dose of 500 mg/kg lactam derivatives on mice. It is filed as functional. The procedure, abridged: (§4)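 Rota-rod motor coordination in Swiss mice (10 per dose, sexes mixed, 22 ± 2 g), dosed ip in 1% Tween 80 against vehicle controls. Falls counted per animal, mean ± SD; t test vs vehicle. The table footer gives 3 min and the method gives a 100 s observation period.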

Assay [19] relates to Mus musculus. Description: Spontaneous motor activity in open field at the dose of 500 mg/kg on mice. It is filed as functional. Summed up:
(§5)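 Open-field activity in male and female Swiss mice (22 ± 2 g, 10 per dose), compound given ip in 1% Tween 80 with vehicle-only controls. Tested 15 min after injection: total movements per animal in 5 min, mean ± SD; t test vs vehicle.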

Assay [20] relates to Mus musculus. Description: Maximal Electroshock seizure (% of animals without seizures) at the dose of 1000 mg/kg lactam derivatives on mice. The format is functional. Summed up:
as §2

In assay [21] the test system is Mus musculus. Description: Traction test (times in seconds on the horizontal wire with forelegs) performed at the dose of 500 mg/kg lactam derivatives on mice. The format is functional. Summed up: (§6)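 Boissier–Simon traction test in Swiss mice (5 male plus 5 female per dose, 22 ± 2 g), dosed ip in 1% Tween 80, with vehicle controls. Read-out: time in seconds each mouse stays hanging by its forelegs on a horizontal wire, mean ± SD; t test vs vehicle.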

Assay [22] deals with Mus musculus. Description: Maximal Electroshock seizure (% of animals without seizures) at the dose of 500 mg/kg lactam derivatives on mice. The format is functional. Summed up:
(§7)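 Swiss mice (5 male, 5 female per dose, 22 ± 2 g) dosed ip in 1% Tween 80, with vehicle controls. Maximal electroshock set to kill 50% of controls: 60 mA, 0.4 s shock, 0.6 ms pulse width. Read-out: percent of animals without seizures.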

For assay [23], the system named is Mus musculus. Description: Traction test (times in seconds on the horizontal wire with forelegs) performed at the dose of 1000 mg/kg lactam derivatives on mice. It is filed as functional. The procedure, abridged: as §6
Assay [24] has as its system Mus musculus. The assay is described as follows: Motor coordination in rotarod test performed (total number of falls in 3 min) at the dose of 1000 mg/kg lactam derivatives on mice. The format is functional. Summed up: as §4
For assay [25], the system named is Mus musculus. Description: Maximal Electroshock seizure (% of animals without seizures) at the dose of 500 mg/kg on mice. The format is functional. Summed up: as §7
Assay [26] deals with Mus musculus. The assay is described as follows: Exploratory activity in hole board at the dose of 1000 mg/kg on mice (statistical significance test). It is filed as functional. The procedure, abridged:
as §3

Assay [27] has as its system Mus musculus. The assay is described as follows: Spontaneous motor activity in open field at the dose of 1000 mg/kg on mice (statistical significance test). The format is functional. The procedure, abridged:
as §5

In assay [28] the test system is Mus musculus. Description: Motor coordination in rotarod test performed (total number of falls in 3 min) at the dose of 500 mg/kg on mice. It is filed as functional. Summed up:
as §4

Assay [29] deals with Mus musculus. The assay is described as follows: Traction test (times in seconds on the horizontal wire with forelegs) performed at the dose of 500 mg/kg on mice (statistical significance test). The format is functional. The procedure, abridged:
as §6

For assay [30], the system named is Mus musculus. Description: Traction test (times in seconds on the horizontal wire with forelegs) performed at the dose of 1000 mg/kg on mice (statistical significance test). It is filed as functional. The procedure, abridged:
as §6

The subject of assay [31] is Mus musculus. Description: Motor coordination in rotarod test performed (total number of falls in 3 min) at the dose of 1000 mg/kg on mice (statistical significance test). It is filed as functional. The procedure, abridged: as §4

“And” between values parts separate entries of the source, which are not always exact repeats. Equal entries are not always repeated.

With `NC(=O)CN1CCCC1=O` [PIRACETAM], the Activity in assay [1] was determined as 3764.3; in [4], 0%; in assay [12], 1.7; in assay [13], 19.6; in assay [15], 79.9. Further, the No. of errors in assay [2] is 7.2 and 8.1; in assay [5], 7.6 and 9.1; in assay [7], 3.2; in assay [8] it was 3.6; in [14] it was 2.1; in [16], 3.5 and 5. Further, the Speed of performance in [3] is 291.5; in [7], 251; in assay [8] it was 197.6; in assay [9] it was 282.7; in assay [11], 272.2 and 265; in assay [14] it was 235.7. Moreover, the Speed of performance in assay [16] was 249 and 250.1. The molecule further had a Retention in assay [6] of 100%. The molecule further displayed a Retention time in assay [10] of 43.2 s.
On to `CCOC(=O)C1CNC(=O)CC1C(=O)OCC` (stereo in doubt; 5) [listing 1 of 2 here], for which the Retention in assay [6] was found to be 100%. The Retention time in [10] was 47.2 s.
With `CCOC(=O)C1CNC(=O)CC1C(=O)OCC` (stereo in doubt; 4) [listing 1 of 2 here], the Activity in [17] worked out at 20.4; in assay [1] it was 2522; in [18], 1; in [19], 3410.5; in [20], 0%; in assay [21] it was 75.8. Further, the Activity in assay [22] is 0%; in assay [23], 112.8; in assay [24], 3.3; in assay [13], 20.
On to `CCOC(=O)C1CNC(=O)CC1C(=O)OCC` (stereo in doubt; 4) [listing 2 of 2 here], for which the Retention in assay [6] came to 100%. The molecule also had a Retention time in [10] of 44.2 s.
As for `CCOC(=O)C1CNC(=O)CC1C(=O)OCC` (stereo in doubt; 5) [listing 2 of 2 here], the Activity in assay [25] was 0%; in assay [26], 8.9%; in assay [4] it was 40%; in assay [27], 782; in assay [19], 3025.2; in assay [28] it was 0.8. Also, the Activity was 65.1 in assay [29], below 7 in assay [30] and 16.4 in assay [31].
